In ChEMBL document CHEMBL1153580, “Synthesis and pharmacological investigation of 3-(substituted 1-phenylethanone)-4-(substituted phenyl)-1, 2, 3, 4-tetrahydropyrimidine-5-carboxylates” (Eur J Med Chem, 2009):

Assays:
Rattus norvegicus [1] = test: Antihypertensive activity in Norwegian albino rat assessed as inhibition of DOCA salt-induced diastolic blood pressure at 10 mg/kg, po after 120 mins by invasive carotid artery cannulation method; format: functional; conditions: 2 h
Method in brief: (§1)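 Male rats (200–250 g), uninephrectomized and given DOCA s.c. (30–50 mg/kg/week) with 1% NaCl drinking water. Anesthetized with pentobarbital (35 mg/kg i.p.); left carotid artery cannulated and exteriorized. After recovery and a baseline reading, compound given orally by feeding needle. Diastolic pressure recorded via transducer at 15, 30, 60, 120 and 180 min. Mean ± S.E.M.; repeated-measures ANOVA.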

Rattus norvegicus [2] = test: Antihypertensive activity in Norwegian albino rat assessed as inhibition of DOCA salt-induced diastolic blood pressure at 10 mg/kg, po after 180 mins by invasive carotid artery cannulation method; format: functional; conditions: 3 h; method in brief: as §1
Rattus norvegicus [3] = test: Antihypertensive activity in Norwegian albino rat assessed as inhibition of DOCA salt-induced diastolic blood pressure at 10 mg/kg, po after 240 mins by invasive carotid artery cannulation method; format: functional; conditions: 4 h
Rattus norvegicus [4] = test: Antiinflammatory activity in Norwegian albino rat assessed as inhibition of carrageenan-induced paw edema at 100 mg/kg, po after administered 60 mins prior to carrageenan-challenge measured after 1 hr; format: functional
Method in brief: (§2)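 Compound given orally as 100 mg/kg suspension in 0.5% CMC. 60 min later, carrageenan injected sub-plantar into the left hind paw. Paw volume measured within 30 s of injection, then at 1–5 h. % inhibition = [1−(Dt/Dc)]×100, where Dt and Dc are mean relative paw-volume changes in test and control. ANOVA.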

Rattus norvegicus [5] = test: Antiinflammatory activity in Norwegian albino rat assessed as inhibition of carrageenan-induced paw edema at 100 mg/kg, po after administered 60 mins prior to carrageenan-challenge measured after 3 hrs; format: functional; method in brief: as §2
Rattus norvegicus [6] = test: Antiinflammatory activity in Norwegian albino rat assessed as inhibition of carrageenan-induced paw edema at 100 mg/kg, po after administered 60 mins prior to carrageenan-challenge measured after 5 hrs; format: functional; method in brief: as §2
Mus musculus = test: Analgesic activity against acetic acid-induced writhing in Swiss albino mouse assessed as protection at 20 mg/kg, po; format: functional
Method in brief: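 Swiss albino mice (25–30 g), six per group, habituated 30 min individually in the test cage. Compound in 1% CMC given p.o. at 20 mg/kg. 1 h later, acetic acid injected i.p.; writhes (arching of back, body elongation, hind-limb extension) counted 5–15 min after injection. % inhibition = (n−n′)/n×100, where n and n′ are mean writhes in control and test.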

Rattus norvegicus [7] = test: Gastrointestinal toxicity in albino rat assessed as ulcerogenic index at 50 mg/kg, po; format: organism-based; set-up: dose 50 mg/kg, route oral; conditions: in vivo
Method in brief: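 Albino rats (150–200 g), six per group, food but not water withheld 24 h. Compound given p.o. at 50 mg/kg; controls received 1% methyl cellulose. Rats fed 17 h, then killed; stomach opened along greater curvature and examined under 4× magnifier. Lesions scored as large (>2 mm), small (1–2 mm) or punctiform (<1 mm). Severity index = treated mean score minus control mean score.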

Rattus norvegicus [8] = test: Antihypertensive activity in Norwegian albino rat assessed as inhibition of DOCA salt-induced systolic blood pressure at 10 mg/kg, po after 420 mins by non-invasive tail-cuff method; format: functional; conditions: Artery, 7 h
Method in brief: (§3)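 Male rats (200–250 g), uninephrectomized under pentobarbital (50 mg/kg i.p.); one week later DOCA s.c. 30–50 mg/kg/week, with 1% w/v NaCl in drinking water. Groups of six, trained in restrainer, tail warmed at 33–34 °C. Compound in 0.5% CMC, 10 mg/kg orally. Systolic pressure read by tail-cuff before dosing and from 1 h after; three readings averaged. ANOVA.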

Rattus norvegicus [9] = test: Antihypertensive activity in Norwegian albino rat assessed as inhibition of DOCA salt-induced systolic blood pressure at 10 mg/kg, po after 15 mins by non-invasive tail-cuff method; format: functional; conditions: Artery, 0.25 h
Rattus norvegicus [10] = test: Antihypertensive activity in Norwegian albino rat assessed as inhibition of DOCA salt-induced systolic blood pressure at 10 mg/kg, po after 30 mins by non-invasive tail-cuff method; format: functional; conditions: Artery, 0.5 h
Rattus norvegicus [11] = test: Antihypertensive activity in Norwegian albino rat assessed as inhibition of DOCA salt-induced systolic blood pressure at 10 mg/kg, po after 60 mins by non-invasive tail-cuff method; format: functional; conditions: Artery, 1 h; method in brief: as §3
Rattus norvegicus [12] = test: Antihypertensive activity in Norwegian albino rat assessed as inhibition of DOCA salt-induced systolic blood pressure at 10 mg/kg, po after 120 mins by non-invasive tail-cuff method; format: functional; conditions: Artery, 2 h; method in brief: as §3
Rattus norvegicus [13] = test: Antihypertensive activity in Norwegian albino rat assessed as inhibition of DOCA salt-induced systolic blood pressure at 10 mg/kg, po after 180 mins by non-invasive tail-cuff method; format: functional; conditions: Artery, 3 h; method in brief: as §3
Rattus norvegicus [14] = test: Antihypertensive activity in Norwegian albino rat assessed as inhibition of DOCA salt-induced systolic blood pressure at 10 mg/kg, po after 240 mins by non-invasive tail-cuff method; format: functional; conditions: Artery, 4 h; method in brief: as §3
Rattus norvegicus [15] = test: Antihypertensive activity in Norwegian albino rat assessed as inhibition of DOCA salt-induced systolic blood pressure at 10 mg/kg, po after 300 mins by non-invasive tail-cuff method; format: functional; conditions: Artery, 5 h; method in brief: as §3
Rattus norvegicus [16] = test: Antihypertensive activity in Norwegian albino rat assessed as inhibition of DOCA salt-induced systolic blood pressure at 10 mg/kg, po after 360 mins by non-invasive tail-cuff method; format: functional; conditions: Artery, 6 h; method in brief: as §3
Rattus norvegicus [17] = test: Antihypertensive activity in Norwegian albino rat assessed as inhibition of DOCA salt-induced systolic blood pressure at 10 mg/kg, po after 480 mins by non-invasive tail-cuff method; format: functional; conditions: Artery, 8 h; method in brief: as §3
Rattus norvegicus [18] = test: Antihypertensive activity in Norwegian albino rat assessed as inhibition of DOCA salt-induced diastolic blood pressure at 10 mg/kg, po after 15 mins by invasive carotid artery cannulation method; format: functional; conditions: 0.25 h; method in brief: as §1
Rattus norvegicus [19] = test: Antihypertensive activity in Norwegian albino rat assessed as inhibition of DOCA salt-induced diastolic blood pressure at 10 mg/kg, po after 30 mins by invasive carotid artery cannulation method; format: functional; conditions: 0.5 h; method in brief: as §1
Rattus norvegicus [20] = test: Antihypertensive activity in Norwegian albino rat assessed as inhibition of DOCA salt-induced diastolic blood pressure at 10 mg/kg, po after 60 mins by invasive carotid artery cannulation method; format: functional; conditions: 1 h; method in brief: as §1

| SMILES | inhibition in vivo at 10 mg/kg (Rattus norvegicus [1]) | inhibition in vivo at 10 mg/kg (Rattus norvegicus [2]) | inhibition in vivo at 10 mg/kg (Rattus norvegicus [3]) | inhibition in vivo at 100 mg/kg (Rattus norvegicus [4]) | inhibition in vivo at 100 mg/kg (Rattus norvegicus [5]) | inhibition in vivo at 100 mg/kg (Rattus norvegicus [6]) | Activity (Mus musculus) | UI (Rattus norvegicus [7]) | inhibition in vivo at 10 mg/kg (Rattus norvegicus [8]) | inhibition in vivo at 10 mg/kg (Rattus norvegicus [9]) | inhibition in vivo at 10 mg/kg (Rattus norvegicus [10]) | inhibition in vivo at 10 mg/kg (Rattus norvegicus [11]) | inhibition in vivo at 10 mg/kg (Rattus norvegicus [12]) | inhibition in vivo at 10 mg/kg (Rattus norvegicus [13]) | inhibition in vivo at 10 mg/kg (Rattus norvegicus [14]) | inhibition in vivo at 10 mg/kg (Rattus norvegicus [15]) | inhibition in vivo at 10 mg/kg (Rattus norvegicus [16]) | inhibition in vivo at 10 mg/kg (Rattus norvegicus [17]) | inhibition in vivo at 10 mg/kg (Rattus norvegicus [18]) | inhibition in vivo at 10 mg/kg (Rattus norvegicus [19]) | further results |
| --- | --- | --- | --- | --- | --- | --- | --- | --- | --- | --- | --- | --- | --- | --- | --- | --- | --- | --- | --- | --- | --- |
| CCOC(=O)C1=C(C)NC(OC)N(CC(=O)c2ccc(Cl)cc2)C1c1ccc(O)cc1 (stereo unspecified) | 30.1% | 38.3% | 47.8% | 36.6% | 38.8% | 42% | 45.66% | 0.45 | 44% | 1% | 6.36% | 15.1% | 23.1% | 28.4% | 36.7% | 39.6% | 42% | 45.5% | 1.43% | 10.3% | inhibition in vivo at 10 mg/kg (Rattus norvegicus [20]): 22.5% |
| COC(=O)C1=C(C)NC(C)=C(C(=O)OC)C1c1ccccc1[N+](=O)[O-] [NIFEDIPINE] | 30.8% | 39.4% | 48.4% |  |  |  |  |  | 45.5% | 1.29% | 4.44% | 12.9% | 19.7% | 25% | 35.5% | 44.2% | 44.5% | 46.6% | 2.51% | 11.7% | inhibition in vivo at 10 mg/kg (Rattus norvegicus [20]): 23.6% |
| CCOC(=O)C1=C(C)NC(OC)N(CC(=O)c2ccc(OC)cc2)C1c1ccc(OC)cc1 (stereo unspecified) | 31.1% | 39.4% | 48.8% | 37.7% | 39.8% | 47.2% | 51.33% | 0.2 | 46.5% | 1.57% | 6.58% | 15.1% | 21.6% | 27.8% | 36% | 40.1% | 41.9% | 48.6% | 3.33% | 12.1% | inhibition in vivo at 10 mg/kg (Rattus norvegicus [20]): 23.5% |
| CCOC(=O)C1=C(C)NC(OC)N(CC(=O)c2ccc(OC)cc2)C1c1ccccc1 (stereo unspecified) | 30.1% | 37.8% | 47.8% | 37.1% | 38.4% | 42.6% | 45.8% | 0.74 | 45.1% | 1% | 6.49% | 13.8% | 20.5% | 28% | 36.8% | 38.3% | 41.6% | 46.5% | 1.84% | 8.97% | inhibition in vivo at 10 mg/kg (Rattus norvegicus [20]): 23.5% |
| CCOC(=O)C1=C(C)NC(OC)N(CC(=O)c2ccccc2)C1c1ccc(Cl)cc1 (stereo unspecified) |  |  |  | 39.8% | 41% | 42% | 37.87% | 0.45 | 32.1% | 0.91% | 1.87% | 15.2% | 20.5% | 22.9% | 25.6% | 28.4% | 29.7% | 35.6% |  |  |  |
| CCOC(=O)C1=C(C)NC(OC)N(CC(=O)c2ccccc2)C1c1ccc(O)cc1 (stereo unspecified) |  |  |  | 39.8% | 40.9% | 42% | 40.33% | 0.18 | 33% | 0.59% | 1.87% | 15.2% | 21.8% | 23% | 27.8% | 28.5% | 31.4% | 35.5% |  |  |  |
| CCOC(=O)C1=C(C)NC(OC)N(CC(=O)c2ccccc2)C1c1ccccc1 (stereo unspecified) |  |  |  | 39.8% | 41% | 42% | 40.14% | 0.16 | 29.4% | 0.59% | 1.43% | 13% | 19.6% | 21.6% | 23.3% | 26.3% | 28.7% | 31% |  |  |  |
| COc1ccc2c(c1)c(CC(=O)O)c(C)n2C(=O)c1ccc(Cl)cc1 [INDOMETHACIN] |  |  |  | 46.4% | 51.8% | 52.6% |  |  |  |  |  |  |  |  |  |  |  |  |  |  |  |
| CCOC(=O)C1=C(C)NC(OC)N(CC(=O)c2ccccc2)C1c1ccc(C)cc1 (stereo unspecified) | 30.6% | 35.5% | 48.7% | 37.8% | 37.9% | 38.9% |  |  | 44% | 0.59% | 1.87% | 13.7% | 17.4% | 28% | 36.8% | 38.3% | 42% | 45.5% | 2.2% | 9.79% | inhibition in vivo at 10 mg/kg (Rattus norvegicus [20]): 23.1% |
| CC(C)Cc1ccc(C(C)C(=O)O)cc1 (stereo unspecified) [IBUPROFEN] |  |  |  |  |  |  | 62.55% | 1.97 |  |  |  |  |  |  |  |  |  |  |  |  |  |
| CCOC(=O)C1=C(C)NC(OC)N(CC(=O)c2ccc(OC)cc2)C1c1ccc(O)cc1 (stereo unspecified) |  |  |  | 37.6% | 38.2% | 39.9% |  |  | 29.4% | 0.27% | 1.43% | 12.7% | 19.6% | 21.6% | 23.3% | 26.3% | 28% | 31% |  |  |  |
